Laboratory results published in ChEMBL document CHEMBL1649546, “Extended-spectrum properties of CMY-30, a Val211Gly mutant of CMY-2 cephalosporinase” (Antimicrob Agents Chemother, 2009).
In brackets after ≈: the same amount, converted by molar mass. Activity calls are given as the source filed them. The calls are words filed in the database; no cut-off is given here.

Tests used:
[1] = test system: Escherichia coli; assay: Antibacterial activity against 5 x 10^5 CFU/ml CMY-2 producing Escherichia coli MC4100 harboring plasmid AC-cmy2 by microdilution method; assay type: functional
How it was run: (§1)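 Broth microdilution MIC in Mueller-Hinton broth with an inoculum of 5 × 10^5 CFU/ml. Isogenic E. coli MC4100 strains (vector control or carrying CMY-2 or CMY-30) were tested in parallel.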

[2] = test system: Escherichia coli; assay: Antibacterial activity against 5 x 10^5 CFU/ml CMY-30 producing Escherichia coli MC4100 harboring plasmid AC-cmy30 by microdilution method; assay type: functional; how it was run: as §1
[3] = Inhibition of Escherichia coli MC4100 Beta-Lactamase CMY-30 using cephalothin as reporter substrate
[4] = (§2) Inhibition of Escherichia coli MC4100 Beta-Lactamase CMY-2 using cephalothin as reporter substrate
[5] = test system: Escherichia coli; assay: Antibacterial activity against 5 x 10^5 CFU/ml Escherichia coli MC4100 harboring plasmid ACYC184 by microdilution method in presence of 2 ug/ml clavulanic acid; assay type: functional
How it was run: (§3)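 Broth microdilution MIC in Mueller-Hinton broth with an inoculum of 5 × 10^5 CFU/ml. Clavulanic acid was held at a fixed 2 μg/ml. Isogenic E. coli MC4100 strains (vector control or carrying CMY-2 or CMY-30) were tested in parallel.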

[6] = test system: Escherichia coli; assay: Antibacterial activity against 5 x 10^5 CFU/ml Escherichia coli MC4100 harboring plasmid ACYC184 by microdilution method; assay type: functional; how it was run: as §1
[7] = test system: Escherichia coli; assay: Antibacterial activity against 5 x 10^5 CFU/ml CMY-2 producing Escherichia coli MC4100 harboring plasmid AC-cmy2 by microdilution method in presence of 2 ug/ml clavulanic acid; assay type: functional; how it was run: as §3
[8] = test system: Escherichia coli; assay: Antibacterial activity against 5 x 10^5 CFU/ml CMY-30 producing Escherichia coli MC4100 harboring plasmid AC-cmy30 by microdilution method in presence of 2 ug/ml clavulanic acid; assay type: functional; how it was run: as §3
[9] = test system: Escherichia coli; assay: Inhibition of Escherichia coli DH5alpha beta-lactamase CMY-2 assessed as aztreonam hydrolysis
How it was run: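 Agar bioassay on MH agar seeded with E. coli DH5α indicator (10^5 CFU/ml), with 30 μg aztreonam disks. Purified cephalosporinase (700 ng in 10 μl phosphate buffer) was applied near each disk. Plates were incubated 18 h at 35°C and read for distortion of the inhibition zone against control disks.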

[10] = test system: Escherichia coli; assay: Ratio of Kcat to Km for Escherichia coli MC4100 Beta-Lactamase CMY-2
How it was run: (§4)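 CMY-2 purified from E. coli MC4100 carrying high-copy plasmid pB-cmy2. Cells in 20 mM Tris pH 7.4 sonicated, then Q- and S-Sepharose ion exchange, >95% pure by SDS-PAGE. Kinetic constants are means of four independent measurements. For some β-lactams Km was determined as Ki with cephalothin as reporter substrate.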

[11] = test system: Escherichia coli; assay: Activity of Escherichia coli MC4100 Beta-Lactamase CMY-2; how it was run: as §4
[12] = test system: Escherichia coli; assay: Ratio of Kcat to Km for Escherichia coli MC4100 Beta-Lactamase CMY-30 harboring Val211?Gly211 mutation
How it was run: (§5)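 Enzyme source was E. coli MC4100 carrying high-copy plasmids pB-cmy30 or pB-cmy2. Enzyme was released by sonication in 20 mM Tris, pH 7.4, then purified by Q- and S-Sepharose ion exchange to >95% purity by SDS-PAGE. Values are means of four independent measurements. For some β-lactams, Km was obtained as Ki using cephalothin as reporter substrate.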

[13] = test system: Escherichia coli; assay: Activity of Escherichia coli MC4100 Beta-Lactamase CMY-30 harboring Val211?Gly211 mutation; how it was run: as §5
[14] = test system: Escherichia coli; assay: as §2
[15] = test system: Escherichia coli; assay: Antibacterial activity against 5 x 10^5 CFU/ml CMY-2 producing Escherichia coli MC4100 harboring plasmid AC-cmy2 by microdilution method in presence of 4 ug/ml Tazobactam; assay type: functional
How it was run: (§6)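 Broth microdilution MICs in Mueller-Hinton broth, inoculum 5 × 10^5 CFU/ml. Isogenic E. coli MC4100 strains carrying CMY-30, CMY-2 or no CMY gene were tested in parallel. Tazobactam was held at a fixed 4 μg/ml.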

[16] = test system: Escherichia coli; assay: Antibacterial activity against 5 x 10^5 CFU/ml CMY-30 producing Escherichia coli MC4100 harboring plasmid AC-cmy30 by microdilution method in presence of 4 ug/ml Tazobactam; assay type: functional; how it was run: as §6
[17] = test system: Escherichia coli; assay: Antibacterial activity against 5 x 10^5 CFU/ml Escherichia coli MC4100 harboring plasmid ACYC184 by microdilution method in presence of 4 ug/ml Tazobactam; assay type: functional; how it was run: as §6

SMILES | MIC [1] [µg/mL] | MIC [2] [µg/mL] | Ki [3] [nM] | Ki [4] [nM] | MIC [6] [µg/mL] | kcat/Km [10] [M⁻¹ s⁻¹] | kcat [11] [s⁻¹] | kcat/Km [12] [M⁻¹ s⁻¹] | kcat [13] [s⁻¹] | further results
CO/N=C(\C(=O)N[C@@H]1C(=O)N2C(C(=O)[O-])=C(C[N+]3(C)CCCC3)CS[C@H]12)c1csc(N)n1 | 0.25 (≈ 0.52 µM) | 0.25 (≈ 0.52 µM) |  |  |  |  |  |  |  | 
C[C@]1(/C=C\C#N)[C@H](C(=O)O)N2C(=O)C[C@H]2S1(=O)=O |  |  | 200 | 100 |  |  |  |  |  | 
CC1(C)S[C@@H]2[C@H](NC(=O)[C@H](N)c3ccc(O)cc3)C(=O)N2[C@H]1C(=O)O [AMOXICILLIN] | > 512 | > 512 |  |  | 4 (≈ 10.9 µM) |  |  |  |  | MIC [5]: 4 µg/mL; MIC [7]: > 512 µg/mL; MIC [8]: > 512 µg/mL
C[C@H]1[C@H](NC(=O)/C(=N\OC(C)(C)C(=O)O)c2csc(N)n2)C(=O)N1S(=O)(=O)O [AZTREONAM] | 16 (≈ 36.7 µM) | 128 (≈ 294 µM) | 17 | 2.1 |  |  |  |  |  | Activity [9]: Active
N[C@@H](C(=O)N[C@@H]1C(=O)N2C(C(=O)O)=C(Cl)CS[C@H]12)c1ccccc1 [CEFACLOR ANHYDROUS] | > 512 | > 512 |  |  | 2 (≈ 5.44 µM) |  |  |  |  | 
CO/N=C(\C(=O)N[C@@H]1C(=O)N2C(C(=O)O)=C(COC(C)=O)CS[C@H]12)c1csc(N)n1 [CEFOTAXIME] | 16 (≈ 35.1 µM) | 256 (≈ 562 µM) | 300 | 5 | 0.12 (≈ 0.263 µM) | < 2e+06 | < 0.01 | 5.7e+06 | 1.7 | 
CO[C@@]1(NC(=O)Cc2cccs2)C(=O)N2C(C(=O)O)=C(COC(N)=O)CS[C@@H]21 [CEFOXITIN] | > 512 | > 512 | 170 | 150 | 2 (≈ 4.68 µM) | 2.3e+06 | 0.35 | 1.6e+06 | 0.28 | 
CC(C)(O/N=C(\C(=O)N[C@@H]1C(=O)N2C(C(=O)[O-])=C(C[n+]3ccccc3)CS[C@H]12)c1csc(N)n1)C(=O)O [CEFTAZIDIME] | 128 (≈ 234 µM) | > 512 | 140 | 20 | 0.25 (≈ 0.457 µM) | 500000 | 0.01 | 2.9e+06 | 0.4 | 
CO/N=C(\C(=O)N[C@@H]1C(=O)N2C(C(=O)O)=C(COC(N)=O)CS[C@H]12)c1ccco1 [CEFUROXIME] | > 512 | > 512 |  |  | 2 (≈ 4.71 µM) |  |  |  |  | 
CC(=O)OCC1=C(C(=O)O)N2C(=O)[C@@H](NC(=O)Cc3cccs3)[C@H]2SC1 [CEPHALOTHIN] | > 512 | > 512 |  |  | 2 (≈ 5.04 µM) | 1.6e+07 | 267 | 1e+07 | 256 | Km [11]: 17 µM; Km [13]: 26 µM
Cc1onc(-c2ccccc2Cl)c1C(=O)N[C@@H]1C(=O)N2[C@@H]1SC(C)(C)[C@@H]2C(=O)O [CLOXACILLIN] |  |  | 2.3 | 0.2 |  |  |  |  |  | 
CC1(C)S[C@@H]2[C@H](NC(=O)Cc3ccccc3)C(=O)N2[C@H]1C(=O)O [PENICILLIN G] |  |  | 600 |  |  | 4e+07 | 24 | 3.8e+07 | 23 | Km [14]: 0.6 µM
CCN1CCN(C(=O)N[C@@H](C(=O)N[C@@H]2C(=O)N3[C@@H]2SC(C)(C)[C@@H]3C(=O)O)c2ccccc2)C(=O)C1=O [PIPERACILLIN] | 128 (≈ 247 µM) | 64 (≈ 124 µM) |  |  | 0.5 (≈ 0.966 µM) |  |  |  |  | MIC [15]: 16 µg/mL; MIC [16]: 16 µg/mL; MIC [17]: 0.5 µg/mL
C[C@]1(Cn2ccnn2)[C@H](C(=O)O)N2C(=O)C[C@H]2S1(=O)=O [TAZOBACTAM] |  |  | > 1000 | 800 |  |  |  |  |  | 
CC1(C)S[C@@H]2[C@H](NC(=O)[C@H](C(=O)O)c3ccsc3)C(=O)N2[C@H]1C(=O)O [TICARCILLIN] | > 512 | > 512 |  |  | 2 (≈ 5.2 µM) |  |  |  |  | MIC [5]: 1 µg/mL; MIC [7]: > 512 µg/mL; MIC [8]: > 512 µg/mL
